Active and inactive are the calls of the source. The rule behind the calls is not given here.
Experiments:
A-375 [1] = test: Antiproliferative activity against human A375 cells after 48 hrs by MTT assay; format: functional; conditions: A-375, 48 h
Outline: (§1)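 MTT reduction assay. Cell lines grown to log phase in DMEM with 10% FBS (A375 in DMEM with sodium pyruvate added), seeded at 10⁴ cells/well in 96-well plates. Three replicate wells per concentration, each assay run three times, GI50 averaged.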

WM 266-4 = test: Antiproliferative activity against human WM266.4 cells after 48 hrs by MTT assay; format: functional; conditions: WM 266-4, 48 h; outline: as §1
[2] = Antiproliferative activity against human WM1361 cells after 48 hrs by MTT assay; format: functional; conditions: WM1361, 48 h; outline: as §1
HT-29 = test: Antiproliferative activity against human HT-29 cells after 48 hrs by MTT assay; format: functional; conditions: HT-29, 48 h; outline: as §1
HCT-116 = test: Antiproliferative activity against human HCT116 cells after 48 hrs by MTT assay; format: functional; conditions: HCT-116, 48 h; outline: as §1
A-375 [3] = test: Antitumor activity against human A375 cells xenografted in nude mouse assessed as tumor weight at 5 mg/kg, ip administered every second day for 14 days and measured on day 15; format: functional
Outline: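 A375 cells, 3 × 10⁶ in 0.1 mL cold PBS, injected subcutaneously into right flank of nude mice. Treatment began when tumors reached ~100 mm³; mice randomized, 5 per group. Compound suspended in olive oil, given intraperitoneally every second day for 14 days. Body weight recorded every two days; tumors excised and weighed on day 15.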

Mus musculus = test: Toxicity in nude mouse xenografted with human A375 cells assessed as body weight loss at 5 mg/kg, ip administered every second day for 14 days and measured every 2 days; format: organism-based; conditions: in vivo
Outline: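 Nude mice bearing subcutaneous right-flank A375 xenografts (3×10⁶ cells in cold PBS) were randomized into groups of 5 at about 100 mm³. Compounds were suspended in olive oil and given intraperitoneally every second day for 14 days. Body weight was recorded every two days.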

[4] = biological target: Serine/threonine-protein kinase B-raf (Mus musculus, UniProt P28028, V600E); test: Inhibition of mouse full length GST-tagged BRAF V600E mutant using recombinant human full length N-terminal His-tagged MEK1 as substrate preincubated for 1 hr followed by substrate addition measured after 25 mins
Chain of Serine/threonine-protein kinase B-raf (Mus musculus, UniProt P28028, V600E) (P28028 whole entry, looked up, stated change not applied): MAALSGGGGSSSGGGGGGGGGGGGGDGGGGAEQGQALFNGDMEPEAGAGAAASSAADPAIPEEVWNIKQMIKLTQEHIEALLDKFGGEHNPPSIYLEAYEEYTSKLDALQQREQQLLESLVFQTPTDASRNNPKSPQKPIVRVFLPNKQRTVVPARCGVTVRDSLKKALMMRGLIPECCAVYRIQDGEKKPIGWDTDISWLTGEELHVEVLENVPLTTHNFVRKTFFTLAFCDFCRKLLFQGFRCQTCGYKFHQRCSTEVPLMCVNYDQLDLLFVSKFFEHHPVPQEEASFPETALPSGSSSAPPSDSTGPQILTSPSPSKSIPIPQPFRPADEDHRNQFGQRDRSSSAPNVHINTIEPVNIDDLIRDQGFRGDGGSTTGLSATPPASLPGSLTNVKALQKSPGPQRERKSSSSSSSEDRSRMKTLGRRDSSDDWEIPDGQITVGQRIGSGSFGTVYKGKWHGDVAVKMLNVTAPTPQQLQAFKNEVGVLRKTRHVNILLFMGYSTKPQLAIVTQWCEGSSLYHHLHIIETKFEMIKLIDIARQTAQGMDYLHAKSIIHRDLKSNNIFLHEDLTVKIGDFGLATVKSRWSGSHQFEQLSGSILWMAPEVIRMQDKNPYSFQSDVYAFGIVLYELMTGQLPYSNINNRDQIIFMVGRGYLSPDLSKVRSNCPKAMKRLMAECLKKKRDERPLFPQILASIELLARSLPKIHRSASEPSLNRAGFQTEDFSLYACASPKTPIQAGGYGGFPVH

[5] = biological target: Serine/threonine-protein kinase B-raf (Homo sapiens, UniProt P15056); test: Inhibition of recombinant human full length GST-tagged wild type BRAF expressed in baculovirus expression system using recombinant human full length N-terminal His-tagged MEK1 as substrate preincubated for 1 hr followed by substrate addition measured after 25 mins
Chain of Serine/threonine-protein kinase B-raf (Homo sapiens, UniProt P15056) (P15056 whole entry, the tested form may be a part): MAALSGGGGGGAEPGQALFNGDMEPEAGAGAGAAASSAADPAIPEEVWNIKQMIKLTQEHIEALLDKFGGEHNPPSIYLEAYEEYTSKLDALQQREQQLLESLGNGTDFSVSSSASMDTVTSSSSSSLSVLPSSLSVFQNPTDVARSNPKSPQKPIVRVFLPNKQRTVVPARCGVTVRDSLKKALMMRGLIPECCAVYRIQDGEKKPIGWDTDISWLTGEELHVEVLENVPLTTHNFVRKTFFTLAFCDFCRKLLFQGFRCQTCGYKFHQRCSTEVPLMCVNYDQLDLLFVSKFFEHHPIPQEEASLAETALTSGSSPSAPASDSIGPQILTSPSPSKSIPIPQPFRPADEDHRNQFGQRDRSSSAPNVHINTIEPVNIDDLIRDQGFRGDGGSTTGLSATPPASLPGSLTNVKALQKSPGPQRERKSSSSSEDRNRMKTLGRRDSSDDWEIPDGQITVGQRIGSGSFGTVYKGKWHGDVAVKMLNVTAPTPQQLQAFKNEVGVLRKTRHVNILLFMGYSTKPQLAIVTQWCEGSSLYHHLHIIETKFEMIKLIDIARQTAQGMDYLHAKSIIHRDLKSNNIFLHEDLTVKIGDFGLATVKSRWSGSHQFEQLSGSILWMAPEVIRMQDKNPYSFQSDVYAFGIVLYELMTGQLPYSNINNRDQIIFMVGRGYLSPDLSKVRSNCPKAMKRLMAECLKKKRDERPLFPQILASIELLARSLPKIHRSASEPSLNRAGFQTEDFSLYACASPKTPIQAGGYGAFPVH

[6] = biological target: RAF proto-oncogene serine/threonine-protein kinase (Homo sapiens, UniProt P04049, Y340D/Y341D); test: Inhibition of recombinant human GST-tagged c-RAF (306 to 648 residues) Y340D/Y341D mutant expressed in baculovirus expression system using recombinant human full length N-terminal His-tagged MEK1 as substrate preincubated for 1 hr followed by substrate addition measured after 25 mins
Chain of RAF proto-oncogene serine/threonine-protein kinase (P04049 whole entry Y340D/Y341D, the tested form may be a part): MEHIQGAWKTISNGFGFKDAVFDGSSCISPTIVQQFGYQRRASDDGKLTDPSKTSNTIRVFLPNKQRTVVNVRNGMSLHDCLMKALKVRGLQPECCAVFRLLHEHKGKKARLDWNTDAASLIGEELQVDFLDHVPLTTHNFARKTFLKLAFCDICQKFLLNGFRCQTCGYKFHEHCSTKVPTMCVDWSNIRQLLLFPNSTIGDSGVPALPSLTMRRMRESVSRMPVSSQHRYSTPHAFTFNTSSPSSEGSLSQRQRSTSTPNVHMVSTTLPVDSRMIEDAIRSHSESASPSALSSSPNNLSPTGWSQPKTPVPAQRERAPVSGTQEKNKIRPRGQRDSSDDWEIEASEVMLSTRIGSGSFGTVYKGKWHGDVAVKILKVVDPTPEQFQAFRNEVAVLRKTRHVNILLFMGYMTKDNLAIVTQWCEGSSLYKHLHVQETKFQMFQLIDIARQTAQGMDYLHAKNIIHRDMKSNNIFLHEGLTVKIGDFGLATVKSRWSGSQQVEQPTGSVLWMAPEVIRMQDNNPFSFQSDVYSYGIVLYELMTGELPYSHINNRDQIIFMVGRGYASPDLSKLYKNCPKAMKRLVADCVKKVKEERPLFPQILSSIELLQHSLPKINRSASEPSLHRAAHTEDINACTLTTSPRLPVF

[7] = Cytotoxicity against HEK293T cells assessed as decrease in cell viability after 48 hrs by MTT assay; format: cell-based, HEK-293T; conditions: human; outline: as §1
[8] = Cytotoxicity against human LO2 cells assessed as decrease in cell viability after 48 hrs by MTT assay; format: cell-based, L02; outline: as §1
[9] = biological target: Dual specificity mitogen-activated protein kinase kinase; MEK1/2 (Homo sapiens, UniProt P36507+Q02750); test: Inhibition of MEK1/2 (unknown origin); format: protein assay
[10] = biological target: Mitogen-activated protein kinase 8 (Homo sapiens, UniProt P45983); test: Inhibition of N-terminal flag-tagged JNK1 (unknown origin) expressed in baculovirus expression system after 60 mins in presence of [gamma-32P]ATP by topcount scintillation method
Chain of Mitogen-activated protein kinase 8 (P45983 whole entry): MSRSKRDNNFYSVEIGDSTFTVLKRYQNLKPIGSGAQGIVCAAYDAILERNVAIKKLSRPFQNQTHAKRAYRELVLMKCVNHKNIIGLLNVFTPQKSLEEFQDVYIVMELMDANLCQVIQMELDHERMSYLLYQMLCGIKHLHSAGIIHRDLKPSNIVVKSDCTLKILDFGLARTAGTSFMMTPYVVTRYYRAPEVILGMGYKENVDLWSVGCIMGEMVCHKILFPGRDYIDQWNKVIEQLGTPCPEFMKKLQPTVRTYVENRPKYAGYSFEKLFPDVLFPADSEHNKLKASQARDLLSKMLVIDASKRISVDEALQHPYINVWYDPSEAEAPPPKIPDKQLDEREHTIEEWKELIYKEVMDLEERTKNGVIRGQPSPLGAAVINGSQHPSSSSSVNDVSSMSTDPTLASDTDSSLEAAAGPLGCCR
Outline: (§2)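 Baculovirus-expressed N-terminal FLAG-tagged kinases in 25 mM HEPES pH 7.5, 10 mM Mg acetate, 1 mM DTT, 0.5 µM ATP plus [γ-³²P]ATP, 50 µL. p38α: 100 ng enzyme, MBP substrate. JNK1: 10 ng enzyme, 1 µg c-Jun. Compound and enzyme preincubated 5 min, ATP started the reaction, 60 min at 30 °C. Stopped with 10% TCA, filtered, washed with 3% phosphoric acid, counted by TopCount.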

[11] = biological target: Mitogen-activated protein kinase 14 (Homo sapiens, UniProt Q16539); test: Inhibition of N-terminal flag-tagged p38alpha (unknown origin) expressed in baculovirus expression system using MBP as substrate preincubated for 5 mins followed by substrate addition measured after 60 mins in presence of [gamma-32P]ATP by topcount scintillation method; outline: as §2
Chain of Mitogen-activated protein kinase 14 (Q16539 whole entry): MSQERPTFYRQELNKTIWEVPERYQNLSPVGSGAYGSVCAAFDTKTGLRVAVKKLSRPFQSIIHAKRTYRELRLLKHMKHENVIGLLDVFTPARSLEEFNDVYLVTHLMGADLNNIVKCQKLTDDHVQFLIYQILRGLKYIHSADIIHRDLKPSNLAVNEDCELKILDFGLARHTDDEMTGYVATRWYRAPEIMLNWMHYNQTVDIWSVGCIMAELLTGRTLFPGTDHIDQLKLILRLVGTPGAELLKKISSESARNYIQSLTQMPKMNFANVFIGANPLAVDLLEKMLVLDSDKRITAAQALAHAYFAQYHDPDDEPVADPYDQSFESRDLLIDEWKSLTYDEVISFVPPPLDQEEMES

[12] = system: Serine/threonine-protein kinase B-raf (Homo sapiens), P15056 [V600E]; test: Inhibition of BRAF V600E mutant in human A375 cells assessed as decrease in MEK1/2 phosphorylation up to 0.3 uM after 30 mins by Western blot analysis; format: cell-based
Chain of Serine/threonine-protein kinase B-raf (Homo sapiens), P15056 [V600E] (P15056 whole entry V600E): as the sequence (P15056 whole entry, the tested form may be a part) above, with V600E counted along it

SMILES	GI50 (A-375 [1])	GI50 (WM 266-4)	GI50 [2]	GI50 (HT-29)	GI50 (HCT-116)	Activity (A-375 [3])	Activity (Mus musculus)	IC50 [4]	IC50 [5]	IC50 [6]	GI50 at 48 h [7]	GI50 at 48 h [8]	IC50 [9]	IC50 [10]	IC50 [11]	inhibition [12]
CCCS(=O)(=O)Nc1ccc(F)c(C(=O)c2c[nH]c3ncc(-c4ccc(Cl)cc4)cc23)c1F [VEMURAFENIB]	0.95 µM	0.21 µM	20.8 µM	1.88 µM	25.2 µM	0.41 g	Non-Toxic	–	–	–	–	–	–	–	–	–
FC(F)(F)c1ccc(C2=NN(C(=S)Nc3ccccc3)C(c3ccc4c(c3)OCCO4)C2)cc1 (stereo not given)	43.5 µM	52.4 µM	123 µM	97.5 µM	112 µM	–	–	29.5 µM	35.6 µM	–	–	–	–	–	–	–
Fc1ccc(C2=NN(C(=S)Nc3ccccc3)C(c3ccc4c(c3)OCCO4)C2)cc1 (stereo not given)	15.7 µM	22.5 µM	65.3 µM	37.6 µM	61.2 µM	–	–	11.1 µM	23.1 µM	–	–	–	–	–	–	–
S=C(Nc1ccccc1)N1N=C(c2cccs2)CC1c1ccc2c(c1)OCCO2 (stereo not given)	121 µM	154 µM	7.96 µM	188 µM	8.19 µM	–	–	78.3 µM	5.21 µM	–	–	–	–	–	–	–
S=C(Nc1ccccc1)N1N=C(c2ccc(Cl)c(Cl)c2)CC1c1ccc2c(c1)OCCO2 (stereo not given)	41.9 µM	58.7 µM	122 µM	95.3 µM	125 µM	–	–	30.6 µM	39.3 µM	–	–	–	–	–	–	–
S=C(Nc1ccccc1)N1N=C(c2ccc(Br)cc2)CC1c1ccc2c(c1)OCCO2 (stereo not given)	0.47 µM	0.87 µM	37.5 µM	2.58 µM	32.1 µM	–	–	0.05 µM	18.7 µM	17.6 µM	152 µM	188 µM	188 µM	93.6 µM	> 200 µM	–
S=C(Nc1ccccc1)N1N=C(c2ccc(Cl)cc2)CC1c1ccc2c(c1)OCCO2 (stereo not given)	195 µM	> 200 µM	> 200 µM	187 µM	> 200 µM	–	–	135 µM	> 200 µM	–	–	–	–	–	–	–
COc1ccccc1C1=NN(C(=S)Nc2ccccc2)C(c2ccc3c(c2)OCCO3)C1 (stereo not given)	20.3 µM	25.8 µM	> 200 µM	30.5 µM	> 200 µM	–	–	12.1 µM	> 200 µM	–	–	–	–	–	–	–
S=C(Nc1ccccc1)N1N=C(c2ccccc2Br)CC1c1ccc2c(c1)OCCO2 (stereo not given)	> 200 µM	> 200 µM	> 200 µM	> 200 µM	195 µM	–	–	> 200 µM	124 µM	–	–	–	–	–	–	–
S=C(Nc1ccccc1)N1N=C(c2cccc(Cl)c2)CC1c1ccc2c(c1)OCCO2 (stereo not given)	> 200 µM	> 200 µM	153 µM	> 200 µM	138 µM	–	–	> 200 µM	95.9 µM	–	–	–	–	–	–	–
Cc1ccc(C2=NN(C(=S)Nc3ccccc3)C(c3ccc4c(c3)OCCO4)C2)cc1C (stereo not given)	61.3 µM	70.5 µM	148 µM	133 µM	144 µM	–	–	38.9 µM	48.9 µM	–	–	–	–	–	–	–
Cc1ccc(C2=NN(C(=S)Nc3ccccc3)C(c3ccc4c(c3)OCCO4)C2)cc1 (stereo not given)	6.32 µM	10.3 µM	> 200 µM	19.5 µM	> 200 µM	–	–	4.28 µM	> 200 µM	–	–	–	–	–	–	–
CSc1ccc(C2=NN(C(=S)Nc3ccccc3)C(c3ccc4c(c3)OCCO4)C2)cc1 (stereo not given)	159 µM	197 µM	187 µM	> 200 µM	193 µM	–	–	84.3 µM	156 µM	–	–	–	–	–	–	–
S=C(Nc1ccccc1)N1N=C(c2ccc(OCc3ccccc3)cc2)CC1c1ccc2c(c1)OCCO2 (stereo not given)	0.35 µM	0.42 µM	8.23 µM	0.86 µM	8.53 µM	–	–	0.01 µM	5.23 µM	3.15 µM	175 µM	> 200 µM	176 µM	88.9 µM	> 200 µM	Active
S=C(Nc1ccccc1)N1N=C(c2ccccc2)CC1c1ccc2c(c1)OCCO2 (stereo not given)	1.85 µM	3.18 µM	58.5 µM	6.63 µM	57.6 µM	–	–	0.82 µM	21.3 µM	–	–	–	–	–	–	–
O=[N+]([O-])c1ccc(C2=NN(C(=S)Nc3ccccc3)C(c3ccc4c(c3)OCCO4)C2)cc1 (stereo not given)	78.1 µM	105 µM	> 200 µM	153 µM	> 200 µM	–	–	57.2 µM	> 200 µM	–	–	–	–	–	–	–

Source: ChEMBL document CHEMBL4270537, “Design and biological evaluation of novel triaryl pyrazoline derivatives with dioxane moiety for selective BRAFV600E inhibition” (Eur J Med Chem, 2018)
